Columns and labels:
Rattus norvegicus [1] = test: Effect on Chylomicrons of neutral lipids Holtzman rats after 14 days administration; type: functional
Method in brief: (§1)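 Holtzman male rats (~400 g) given drug at 20 (mg/kg)/day for 14 days; on day 14 blood taken from the abdominal aorta and serum separated by centrifugation at 3500 rpm; lipid and protein content of the lipoprotein fractions measured.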

Mus musculus [2] = test: In vitro effect on CF1 male mouse on Fatty acid synthetase after 16 days at a dose of 20 (mg/kg)/day; type: functional
Method in brief: (§2)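 In vivo enzyme study. CF₁ male mice were dosed ip for 16 days in 1% CMC, and liver was homogenised to 10% in 0.25 M sucrose with 0.001 M EDTA. Enzymes assayed: acetyl-CoA synthetase as hydroxamate at 540 nm after 30 min at 37 °C; HMG CoA reductase with [1-¹⁴C]acetate in 9000g supernatant for 60 min at 37 °C; fatty acid synthetase with [2-¹⁴C]malonyl-CoA; acyltransferase with [³H]glycerol 3-phosphate and microsomes for 10 min; phosphatidate phosphohydrolase as released phosphate at 820 nm after 30 min. N = 6; reported as % control.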

Mus musculus [3] = test: Effect on Serum cholesterol levels on CF1 male mice at a dose of 12.5 (mg/kg)/day after 9 days; type: functional
Method in brief: (§3)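 CF1 male mice (~25 g), drug suspended in 1% carboxymethylcellulose in water, given ip daily for 16 days; n = 6; vehicle control. Tail-vein blood on days 9 and 16, serum cholesterol by modified Liebermann–Burchard reaction; day-14 serum triglyceride by commercial kit; expressed as % control.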

Mus musculus [4] = test: In vitro effect on CF1 male mouse on HMGCoA reductase after 16 days at a dose of 20 (mg/kg)/day; type: functional; method in brief: as §2
Mus musculus [5] = test: Effect on triglycerides from CF1 male mice after 16 days at a dose of 10 (mg/kg/day); type: functional
Method in brief: (§4)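 Dosing was ip in CF₁ male mice (~25 g) for 16 days, with compound suspended in 1% carboxymethylcellulose. Liver was then taken and homogenised to 10% in 0.25 M sucrose with 0.001 M EDTA. Lipid was extracted from a 2 mL aliquot by the Folch and Bligh–Dyer methods and total mg of lipid was weighed. Cholesterol (Liebermann–Burchard), triglycerides (kit), neutral lipids and phospholipids were then measured; N = 6; reported as % of vehicle control.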

Mus musculus [6] = test: Effect on Serum cholesterol levels on CF1 male mice at a dose of 25 (mg/kg)/day after 16 days; type: functional; method in brief: as §3
Mus musculus [7] = test: In vitro effect on CF1 male mouse on HMGCoA reductase after 16 days at a dose of 10 (mg/kg)/day; type: functional; method in brief: as §2
Mus musculus [8] = test: Effect on Serum triglceride levels on CF1 male mice at a dose of 50 (mg/kg)/day after 14 days; type: functional; method in brief: as §3
Mus musculus [9] = test: In vitro effect on CF1 male mouse on Ac-CoA synthetase after 16 days at a dose of 40 (mg/kg)/day; type: functional; method in brief: as §2
Rattus norvegicus [10] = test: Effect on Chylomicrons of Phospholipids Holtzman rats after 14 days administration; type: functional; method in brief: as §1
Mus musculus [11] = test: Effect on Serum triglceride levels on Hyperlipidemic induced mice After 14 days dosing.; type: functional
Method in brief: (§5)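 Mice fed atherogenic diet for 2 weeks to raise serum lipids, then given drug at 20 (mg/kg)/day ip for a further 2 weeks; serum cholesterol and triglyceride measured after the diet and after 14 days dosing; n = 6; compared with 1% CMC and diet-only controls; % control.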

Mus musculus [12] = species on record: Mus musculus; test: Effect on Serum cholesterol levels on Hyperlipidemic induced mice After 2-week diet; type: functional; method in brief: as §5
Mus musculus [13] = test: Effect on Serum cholesterol levels on CF1 male mice at a dose of 20 (mg/kg)/day after 9 days; type: functional; method in brief: as §3
Mus musculus [14] = test: In vitro effect on CF1 male mouse onAc-CoA carboxylase after 16 days at a dose of 60 (mg/kg)/day; type: functional
Method in brief: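 Mice (CF1 males) given agent ip daily for 16 days in 1% carboxymethylcellulose; liver 10% homogenate in 0.25 M sucrose + 0.001 M EDTA. Acetyl-CoA carboxylase first polymerized 30 min at 37 °C, then incubated 30 min at 37 °C with sodium [14C]bicarbonate (41.0 mCi/mmol); incorporated label counted. Activity as % of vehicle control; N = 6.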

Mus musculus [15] = test: In vitro effect on CF1 male mouse on Lipid content after 16 days at a dose of 60 (mg/kg)/day; type: functional
Mus musculus [16] = test: Effect on Serum triglceride levels on CF1 male mice at a dose of 100 (mg/kg)/day after 14 days; type: functional; method in brief: as §3
Mus musculus [17] = test: In vivo effect on CF1 male mouse on Lipid content after 16 days at a dose of 20 (mg/kg)/day
Rattus norvegicus [18] = test: Effect on low density Triglycerides Holtzman rats after 14 days administration; type: functional; method in brief: as §1
Mus musculus [19] = test: In vitro effect on CF1 male mouse on phosphatidate phosphohydrolase after 16 days at a dose of 40 (mg/kg)/day; type: functional
Method in brief: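 CF1 male mice dosed ip daily for 16 days, drug suspended in 1% carboxymethylcellulose; liver taken as 10% homogenate in 0.25 M sucrose + 0.001 M EDTA. Phosphatidate phosphohydrolase measured as inorganic phosphate released from phosphatidic acid after 30 min, developed with ascorbic acid/ammonium molybdate, read at 820 nm. Expressed as % of 1% CMC vehicle control; N = 6.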

Mus musculus [20] = test: Effect on phospholipids from CF1 male mice after 16 days at a dose of 40 (mg/kg/day); type: functional; method in brief: as §4
Rattus norvegicus [21] = test: Effect on Serum cholesterol levels on Holtzman rats at a dose of 30 (mg/kg)/day after 16 days; type: functional
Method in brief: (§6)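 Holtzman male rats (~200 g) dosed orally by intubation needle daily for 16 days, drug suspended in 1% carboxymethylcellulose; n = 6; vehicle control. Tail-vein serum cholesterol on days 9 and 16 by modified Liebermann–Burchard reaction; day-14 serum triglyceride by commercial kit; % control.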

Rattus norvegicus [22] = test: Effect on Chylomicrons of Protein Holtzman rats after 14 days administration; type: functional; method in brief: as §1
Rattus norvegicus [23] = test: Effect on Serum cholesterol levels on Holtzman rats at a dose of 20 (mg/kg)/day after 16 days; type: functional; method in brief: as §6
Mus musculus [24] = test: In vitro effect on CF1 male mouse on phosphatidate phosphohydrolase after 16 days at a dose of 10 (mg/kg)/day; type: functional; method in brief: as §2
Mus musculus [25] = test: Effect on mg of lipid from CF1 male mice after 16 days at a dose of 60 (mg/kg/day); type: functional; method in brief: as §4
Rattus norvegicus [26] = test: Effect on low density cholesterol Holtzman rats after 14 days administration; type: functional; method in brief: as §1
Mus musculus [27] = test: Effect on triglycerides from CF1 male mice after 16 days at a dose of 20 (mg/kg/day); type: functional; method in brief: as §4
Mus musculus [28] = test: Effect on cholesterol from CF1 male mice after 16 days at a dose of 10 (mg/kg/day); type: functional
Method in brief: (§7)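 CF1 male mice dosed ip for 16 days at 10–60 (mg/kg)/day; liver taken and 10% homogenate made in 0.25 M sucrose + 0.001 M EDTA; aliquot extracted by Folch and Bligh–Dyer methods, mg lipid weighed, cholesterol measured by Liebermann–Burchard method; n = 6; % of 1% CMC control.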

Mus musculus [29] = test: Effect on cholesterol from CF1 male mice after 16 days at a dose of 60 (mg/kg/day); type: functional; method in brief: as §7
Rattus norvegicus [30] = test: Effect on cholesterol chylomicrons Holtzman rats after 14 days administration; type: functional; method in brief: as §1
Mus musculus [31] = species on record: Mus musculus; test: In vitro effect on CF1 male mouse on HMGCoA reductase; type: functional
Mus musculus [32] = test: Effect on neutral lipids from CF1 male mice after 16 days at a dose of 20 (mg/kg/day); type: functional; method in brief: as §4

## CC(=O)c1ccccc1N1C(=O)c2ccccc2C1=O
Rattus norvegicus [1]
  Control: 50%
Mus musculus [2]
  Control: 97%
Mus musculus [3]
  Control: 83%
Mus musculus [4]
  Control: 81%
Mus musculus [5]
  Control: 46%
Mus musculus [6]
  Control: 38%
Mus musculus [7]
  Control: 98%
Mus musculus [8]
  Control: 53%
Mus musculus [9]
  Control: 59%
Rattus norvegicus [10]
  Control: 171%
Mus musculus [11]
  Control: 86%
Mus musculus [12]
  Control: 289%
Mus musculus [13]
  Control: 89%
Mus musculus [14]
  Control: 57%
Mus musculus [15]
  Control: 80%
Mus musculus [16]
  Control: 59%
Mus musculus [17]
  Control: 85%
Rattus norvegicus [18]
  Control: 52%
Mus musculus [19]
  Control: 54%
Mus musculus [20]
  Control: 143%
Rattus norvegicus [21]
  Control: 64%
Rattus norvegicus [22]
  Control: 91%
Rattus norvegicus [23]
  Control: 56%
Mus musculus [24]
  Control: 85%
Mus musculus [25]
  Control: 80%
Rattus norvegicus [26]
  Control: 57%
Mus musculus [27]
  Control: 91%
Mus musculus [28]
  Control: 73%
Mus musculus [29]
  Control: 82%
Rattus norvegicus [30]
  Control: 64%
Mus musculus [31]
  Control: 91%
Mus musculus [32]
  Control: 65%

Source: ChEMBL document CHEMBL1122328, “Hypolipidemic activity of phthalimide derivatives. 2. N-phenylphthalimide and derivatives” (1983)
